Several values for one entry are separate records, joined by “and”; a condition that tells them apart may be missing. Equal entries are not always repeated.
Key:
MCF7 [1] = test: Cell viability against human MCF7 cells at 10 uM; format: functional
HOP-92 = test: Antitumor activity against human HOP92 cells; format: functional
Method in brief: (§1)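 Run by the NCI in its in vitro disease-oriented screen of about 60 human tumour cell lines. For each line it reports pGI50 (50% net growth inhibition), pTGI (total growth inhibition) and pLC50 (50% net cell death), each as –log molar concentration. Where an effect was not reached within the tested range, the highest tested concentration was used.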

COLO 205 = test: Antitumor activity against human COLO205 cells; format: functional; method in brief: as §1
DU-145 = test: Antitumor activity against human DU145 cells; format: functional; method in brief: as §1
NCI-H522 = test: Antitumor activity against human NCI-H522 cells; format: functional; method in brief: as §1
SK-MEL-5 = test: Antitumor activity against human SKMEL5 cells; format: functional; method in brief: as §1
MCF7 [2] = test: Growth inhibition of human MCF7 cells after 72 hrs by MTT assay; format: functional; conditions: MCF7, 72 h
Method in brief: (§2)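 Growth inhibition by MTT after 72 h incubation. Resistant sublines: LoVoDoxo and MCF-7 MDR were kept in 0.1 µg/mL doxorubicin; CEMVbl-100 was selected against vinblastine. GI50 given as mean ± SEM of three independent experiments. Resistance index is resistant-line GI50 over parental GI50.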

PC-3 = test: Antitumor activity against human PC3 cells; format: functional; method in brief: as §1
NCI-H460 = test: Cell viability against human NCI-H460 cells at 10 uM; format: functional
HCT-116 = test: Antitumor activity against human HCT116 cells; format: functional; method in brief: as §1
SF-539 = test: Antitumor activity against human SF539 cells; format: functional; method in brief: as §1
SNB-75 = test: Antitumor activity against human SNB75 cells; format: functional; conditions: Homo sapiens, SNB-75; method in brief: as §1
SK-MEL-2 = test: Antitumor activity against human SKMEL2 cells; format: functional; method in brief: as §1
786-0 = test: Antitumor activity against human 786-0 cells; format: functional; method in brief: as §1
CAKI-1 = test: Antitumor activity against human CAKI1 cells; format: functional; method in brief: as §1
MCF7 [3] = test: Resistance index, Ratio of GI50 for human multidrug-resistant MCF7 cells to GI50 for human MCF7 cells; format: functional; method in brief: as §2
Tubulin (Sus scrofa) = Tubulin (Sus scrofa) (UniProt P02554+P02550); test: Inhibition of pig brain tubulin polymerization
Sequence of Tubulin (Sus scrofa) (P02550 whole entry, looked up): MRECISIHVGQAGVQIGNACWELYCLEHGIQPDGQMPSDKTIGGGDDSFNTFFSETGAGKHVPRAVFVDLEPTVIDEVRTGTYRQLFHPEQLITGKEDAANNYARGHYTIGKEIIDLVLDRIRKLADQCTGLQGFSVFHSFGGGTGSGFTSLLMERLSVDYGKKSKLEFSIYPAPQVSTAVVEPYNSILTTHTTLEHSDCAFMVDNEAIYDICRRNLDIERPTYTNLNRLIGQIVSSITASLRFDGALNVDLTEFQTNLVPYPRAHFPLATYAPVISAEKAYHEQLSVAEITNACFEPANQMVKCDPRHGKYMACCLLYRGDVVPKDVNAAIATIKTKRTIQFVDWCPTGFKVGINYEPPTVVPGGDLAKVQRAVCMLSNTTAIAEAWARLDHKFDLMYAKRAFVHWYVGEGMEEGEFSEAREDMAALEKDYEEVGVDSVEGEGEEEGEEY
Sequence of Tubulin (Sus scrofa) (P02554 whole entry, looked up): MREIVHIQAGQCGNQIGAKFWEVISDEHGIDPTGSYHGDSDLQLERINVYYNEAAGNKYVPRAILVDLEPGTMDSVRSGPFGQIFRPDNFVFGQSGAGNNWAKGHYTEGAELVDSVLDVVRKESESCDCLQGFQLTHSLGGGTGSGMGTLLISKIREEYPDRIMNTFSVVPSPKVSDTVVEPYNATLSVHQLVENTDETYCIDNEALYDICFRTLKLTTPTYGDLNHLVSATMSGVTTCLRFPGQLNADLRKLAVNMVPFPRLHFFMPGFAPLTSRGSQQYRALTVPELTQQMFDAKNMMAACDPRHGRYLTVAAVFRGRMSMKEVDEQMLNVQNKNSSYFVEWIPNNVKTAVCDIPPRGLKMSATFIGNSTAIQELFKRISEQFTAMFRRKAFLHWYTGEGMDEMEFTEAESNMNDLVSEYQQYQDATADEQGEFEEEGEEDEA

CCRF-CEM = test: Resistance index, Ratio of GI50 for human vinblastine-resistant CEM cells to GI50 for human CEM cells; format: functional
[4] = Antitumor activity against human NCI-H322 cells; format: functional; method in brief: as §1
EKVX = test: Antitumor activity against human EKVX cells; format: functional; method in brief: as §1
MCF7 [5] = test: Antitumor activity against human MCF7 cells; format: functional; method in brief: as §1
SK-OV-3 = test: Antitumor activity against human SKOV3 cells; format: functional; method in brief: as §1
LOX IMVI = test: Antitumor activity against human LOXIMVI cells; format: functional; method in brief: as §1
Malme-3M = test: Antitumor activity against human MALME3M cells; format: functional; method in brief: as §1
SF-268 = test: Antitumor activity against human SF268 cells; format: functional; method in brief: as §1
M14 = test: Antitumor activity against human M14 cells; format: functional; method in brief: as §1
OVCAR-4 = test: Antitumor activity against human OVCAR4 cells; format: functional; method in brief: as §1
HCT-15 = test: Antitumor activity against human HCT15 cells; format: functional; method in brief: as §1
A549 = test: Antitumor activity against human A549 cells; format: functional; method in brief: as §1
HCC 2998 = test: Antitumor activity against human HCC2998 cells; format: functional; method in brief: as §1
SN12C = test: Antitumor activity against human SN12C cells; format: functional; method in brief: as §1
[6] = Antitumor activity against human […] cells; format: functional; method in brief: as §1
OVCAR-3 = test: Antitumor activity against human OVCAR-3 cells; format: functional; method in brief: as §1
SK-MEL-28 = test: Antitumor activity against human SKMEL28 cells; format: functional; method in brief: as §1
A498 = test: Antitumor activity against human A498 cells; format: functional; method in brief: as §1
RPMI-8226 = test: Antitumor activity against human RPMI8226 cells; format: functional; method in brief: as §1
SNB-19 = test: Antitumor activity against human SNB19 cells; format: functional; method in brief: as §1
MDA-MB-435 = test: Antitumor activity against human MDA-MB-435 cells; format: functional; method in brief: as §1
IGROV-1 = test: Antitumor activity against human IGROV1 cells; format: functional; method in brief: as §1
NCI/ADR-RES = test: Antitumor activity against human NCI/ADR-RES cells; format: functional; method in brief: as §1
RXF 393 = test: Antitumor activity against human RXF393 cells; format: functional; method in brief: as §1
[7] = read-out: Log LC50 (the source's name) (converted)

Cc1cc2[nH]c(=O)c3c4ccccc4cn3c2cc1C
Activity (MCF7 [1]): 0%
GI50 (HOP-92): 15.5 µM
LC50 (HOP-92): 58.9 µM
TGI (HOP-92; read-out: pTGI (converted)): 30.2 µM
GI50 (COLO 205): 15.1 µM
LC50 (COLO 205): > 100 µM
TGI (COLO 205; read-out: pTGI (converted)): > 100 µM
GI50 (DU-145): 13.8 µM and 30.2 µM
CC50 (DU-145; Homo sapiens, DU-145, read-out: Log LC50 (the source's name) (converted)): 64.6 µM
GI50 (NCI-H522): 14.5 µM
CC50 (NCI-H522; [7]): 66.1 µM
TGI (NCI-H522; read-out: pTGI (converted)): 30.9 µM
GI50 (SK-MEL-5): 13.5 µM
LC50 (SK-MEL-5): 64.6 µM
TGI (SK-MEL-5; read-out: pTGI (converted)): 29.5 µM
GI50 (MCF7 [2]): 5.1 µM
GI50 (PC-3): 12 µM
LC50 (50% net cell death) (PC-3): 53.7 µM
TGI (PC-3; read-out: pTGI (converted)): 25.7 µM
Activity (NCI-H460): 0%
GI50 (HCT-116): 1.58 µM
LC50 (HCT-116): 6.17 µM
TGI (HCT-116; read-out: pTGI (converted)): 3.09 µM
GI50 (SF-539): 11.2 µM
LC50 (50% net cell kill) (SF-539): 64.6 µM
TGI (SF-539; read-out: pTGI (converted)): 26.9 µM
GI50 (SNB-75): 15.5 µM
LC50 (SNB-75): 58.9 µM
TGI (SNB-75; read-out: pTGI (converted)): 30.2 µM
GI50 (SK-MEL-2): 18.2 µM
LC50 (SK-MEL-2): 66.1 µM
TGI (SK-MEL-2; read-out: pTGI (converted)): 34.7 µM
GI50 (786-0): 10.7 µM
CC50 (786-0; [7]): 47.9 µM
TGI (786-0; read-out: pTGI (converted)): 22.9 µM
GI50 (CAKI-1): 5.37 µM
LC50 (CAKI-1): 49 µM
TGI (CAKI-1; read-out: pTGI (converted)): 17.8 µM
RatioGI50 (MCF7 [3]): 1.8
Activity (Tubulin (Sus scrofa)): > 10 µM
RatioGI50 (CCRF-CEM): 0.97
GI50 [4]: 16.6 µM
LC50 (50% net cell death) [4]: 55 µM
TGI ([4]; read-out: pTGI (converted)): 30.2 µM
GI50 (EKVX): 13.5 µM
LC50 (50% net cell kill) (EKVX): 75.9 µM
TGI (EKVX; read-out: pTGI (converted)): 31.6 µM
GI50 (MCF7 [5]): 11.7 µM
LC50 (50% net cell kill) (MCF7 [5]): > 100 µM
TGI (MCF7 [5]; read-out: pTGI (converted)): > 100 µM
GI50 (SK-OV-3): 18.2 µM
LC50 (50% net cell kill) (SK-OV-3): 64.6 µM
TGI (SK-OV-3; read-out: pTGI (converted)): 34.7 µM
GI50 (LOX IMVI): 2.04 µM
LC50 (50% net cell kill) (LOX IMVI): 7.94 µM
TGI (LOX IMVI; read-out: pTGI (converted)): 3.98 µM
GI50 (Malme-3M): 22.4 µM
CC50 (Malme-3M; [7]): 63.1 µM
TGI (Malme-3M; read-out: pTGI (converted)): 37.2 µM
GI50 (SF-268): 15.5 µM
CC50 (SF-268; [7]): 69.2 µM
TGI (SF-268; read-out: pTGI (converted)): 32.4 µM
GI50 (M14): 13.5 µM
CC50 (M14; [7]): 52.5 µM
TGI (M14; read-out: pTGI (converted)): 26.9 µM
GI50 (OVCAR-4): 13.5 µM
LC50 (50% net cell kill) (OVCAR-4): 56.2 µM
TGI (OVCAR-4; read-out: pTGI (converted)): 27.5 µM
GI50 (HCT-15): 6.17 µM
CC50 (HCT-15; [7]): 61.7 µM
TGI (HCT-15; read-out: pTGI (converted)): 21.9 µM
GI50 (A549): 14.8 µM
CC50 (A549; [7]): 95.5 µM
TGI (A549; read-out: pTGI (converted)): 38 µM
GI50 (HCC 2998): 4.07 µM
LC50 (HCC 2998): 50.1 µM
TGI (HCC 2998; read-out: pTGI (converted)): 16.6 µM
GI50 (SN12C): 6.03 µM
LC50 (SN12C): 56.2 µM
TGI (SN12C; read-out: pTGI (converted)): 20.4 µM
GI50 [6]: 8.32 µM
LC50 [6]: 60.3 µM
TGI ([6]; read-out: pTGI (converted)): 23.4 µM
GI50 (OVCAR-3): 13.8 µM
LC50 (50% net cell death) (OVCAR-3): 57.5 µM
TGI (OVCAR-3; read-out: pTGI (converted)): 28.2 µM
GI50 (SK-MEL-28): 14.8 µM
CC50 (SK-MEL-28; [7]): 83.2 µM
TGI (SK-MEL-28; read-out: pTGI (converted)): 35.5 µM
GI50 (A498): 21.4 µM
CC50 (A498; [7]): 72.4 µM
TGI (A498; read-out: pTGI (converted)): 39.8 µM
GI50 (RPMI-8226): 6.76 µM
CC50 (RPMI-8226; [7]): > 100 µM
TGI (RPMI-8226; read-out: pTGI (converted)): 29.5 µM
GI50 (SNB-19): 16.2 µM
CC50 (SNB-19; [7]): 83.2 µM
TGI (SNB-19; read-out: pTGI (converted)): 36.3 µM
GI50 (MDA-MB-435): 6.03 µM
LC50 (50% net cell death) (MDA-MB-435): 50.1 µM
TGI (MDA-MB-435; read-out: pTGI (converted)): 20 µM
GI50 (IGROV-1): 12.3 µM
CC50 (IGROV-1; [7]): 57.5 µM
TGI (IGROV-1; read-out: pTGI (converted)): 26.9 µM
GI50 (NCI/ADR-RES): 13.5 µM
LC50 (NCI/ADR-RES): 74.1 µM
TGI (NCI/ADR-RES; read-out: pTGI (converted)): 31.6 µM
GI50 (RXF 393): 12 µM
CC50 (RXF 393; [7]): 63.1 µM
TGI (RXF 393; read-out: pTGI (converted)): 27.5 µM

Source: ChEMBL document CHEMBL1144782, “Isoindolo[2,1-a]quinoxaline derivatives, novel potent antitumor agents with dual inhibition of tubulin polymerization and topoisomerase I” (2008)
